The list is not random: actives were taken first. Their share in the collection is about 2.6%.
miR122 inh – blocks miR-122 activity in Huh7 sensor cells; activation (reporter increase), % at 12.5 µM; AID 602342; Huh7 miR-122 Renilla luciferase sensor, 48 h; neutral wells = 0, positive control = 100; actives 0.3% (n = 340,000);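 active = mean replicate activation score at least 90 and every replicate individually at or above 90; inconclusive = only one of the two criteria met; inactive = neither criterion met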;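 also: higher luciferase means less miR-122 activity so hits act as miR-122 inhibitors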
E-selectin induc – induces E-selectin expression in human endothelial cells | P16581 | HUVEC E-selectin immunofluorescence imaging; normalized: neutral wells 0, TNF-alpha wells 100 | activation, % at 7.58 µM | actives 0.37% (n = 260,000);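 active = mean E-selectin-positive cell signal at least 10% of the positive control, reached in at least 60% of replicates, without over 20% cell loss; inconclusive = no rule given, readout overlaps actives, possibly toxicity-flagged; inactive = the rest, including those meeting only one limit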
Target sequence (P16581 whole entry, looked up): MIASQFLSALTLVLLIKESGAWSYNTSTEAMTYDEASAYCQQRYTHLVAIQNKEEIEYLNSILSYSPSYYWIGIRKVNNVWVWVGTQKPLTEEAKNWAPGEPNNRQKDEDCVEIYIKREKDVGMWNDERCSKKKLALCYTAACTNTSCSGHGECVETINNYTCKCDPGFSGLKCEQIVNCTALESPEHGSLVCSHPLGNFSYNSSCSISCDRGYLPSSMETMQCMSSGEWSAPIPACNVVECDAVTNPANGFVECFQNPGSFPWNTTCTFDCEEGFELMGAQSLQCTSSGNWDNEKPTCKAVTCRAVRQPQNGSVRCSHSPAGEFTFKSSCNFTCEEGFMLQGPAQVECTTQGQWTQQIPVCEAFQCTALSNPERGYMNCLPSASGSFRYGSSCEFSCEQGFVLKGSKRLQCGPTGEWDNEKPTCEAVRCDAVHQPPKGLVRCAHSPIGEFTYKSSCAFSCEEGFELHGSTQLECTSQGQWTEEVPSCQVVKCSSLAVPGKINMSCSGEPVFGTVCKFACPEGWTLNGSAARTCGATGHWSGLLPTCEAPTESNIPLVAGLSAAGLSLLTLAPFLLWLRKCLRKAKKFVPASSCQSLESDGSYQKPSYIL
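Test system: HUVEC | Signal: Immunofluorescence imaging | Read-out: Percent E-selectin-positive cells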
ERAP1 inh – inhibitors of human ERAP1 aminopeptidase | Q9NZ08 | recombinant ERAP1, Leu-AMC fluorescence, 60 min | inhibition, % at 10.7 µM | actives 0.15% (n = 340,000) | AID 652197;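 active = mean replicate inhibition of at least 30%, or all replicates individually reaching that 30% level; inactive = mean below 30% and not every replicate reaching it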;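 also: 0% = neutral control wells and 100% = L-leucinethiol positive control wells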
DENV2 CPE – protects cells from dengue virus 2 cytopathic effect; actives 1.7% (n = 350,000); AID 651640; DENV2-infected cells, cytopathic effect rescue, plate reader; CPE inhibition, % at 9.99 µM; in the data active = CPE inhibition above about 20%, passing the limit was not always enough; inconclusive = no clear call, values can overlap the other calls; tested in BHK-21 cells;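 also: 0% = median of neutral control wells and 100% = median of positive control wells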
INS-1E GSIS act – GLuc luminescence reporter in INS-1E cells, primary screen for activators of glucose-dependent secretion of insulin. activation, % at 16.6 µM. AID 743287. INS-1E GLuc reporter insulin secretion, 2-3 h. actives 0.61% (n = 370,000);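 active = lowest replicate activation of at least 40%, so every replicate reaches that level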;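 also: 0% = median of neutral control wells and 100% = median of IBMX positive control wells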
F508del corr – correctors of CFTR F508del function in bronchial epithelial cells | CFBE cells, YFP halide quenching; stimulated with forskolin plus potentiator P3; % fluorescence drop versus neutral controls | activity (quench increase), % at 7.58 µM | actives 0.36% (n = 350,000) | AID 720511;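 active = mean added fluorescence quench of at least 8% versus neutral control, with both replicates also reaching 8%; inconclusive = only one of the mean or replicate conditions met; inactive = mean below 8% and not both replicates reaching 8%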;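 also: cells transiently co-express mutant CFTR-F508del with the halide-sensitive YFP; corrector assay measuring rescue of mutant channel to the surface after 24 h compound exposure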
Starred values were filed as active, the others as inactive; [ ] = remark or other dose.

For CCC(=O)N1[C@H](CO)[C@H]2c3ccccc3N(C(=O)c3cccc(OC)c3)C[C@H]21 the results were miR122 inh 4.5[16.7 µM], E-selectin induc 0.2, INS-1E GSIS act 3.4 and F508del corr 2.0.
CCN1[C@@H]2c3ccc(C4=CCCCC4)c(=O)n3C[C@H]1[C@H](CO)[C@H]2C(=O)NCCOC was read as E-selectin induc -0.3, ERAP1 inh 0.4, DENV2 CPE 1.8 and INS-1E GSIS act 7.3.
CCC(=O)Nc1ccc(Cl)c(NC(=S)NC(=O)COc2ccccc2)c1 was read as E-selectin induc -0.2, ERAP1 inh 0.3, INS-1E GSIS act -4.5 and F508del corr 0.0.
Screening COc1ccccc1CN1CC(C(=O)N(C)Cc2[nH]c3ccccc3c2C)CCC1=O (stereo unspecified) returned miR122 inh 28.5, E-selectin induc 119.3*, ERAP1 inh -7.1, DENV2 CPE -6.8, INS-1E GSIS act -17.3 and F508del corr 6.4.
COC(=O)C1=C(C)N(Cc2ccc(C(F)(F)F)cc2)C(=NCc2ccccc2)NC1c1ccccc1 (stereo unspecified) was read as E-selectin induc -0.3, ERAP1 inh 3.7, DENV2 CPE -3.9, INS-1E GSIS act 949.0* and F508del corr 1.8.
C[C@@H]1CN([C@H](C)CO)C(=O)Cc2cc(NC(=O)CCC(F)(F)F)ccc2O[C@@H]1CN(C)C(=O)Nc1cccc2ccccc12 was read as miR122 inh 2.3[16.7 µM], E-selectin induc 0.3, ERAP1 inh -0.2, DENV2 CPE 30.2*, INS-1E GSIS act 1.6 and F508del corr -1.1.
O=C1NC[C@@H](CCCCN2CCN(CCc3ccc(O)cc3)C(=O)C2=O)N(Cc2ccccc2)C1=O was read as ERAP1 inh -1.5, DENV2 CPE 87.3*, INS-1E GSIS act 5.2 and F508del corr -1.4.
Screening COc1ccc(NC(=O)N[C@H]2C=C[C@H](CC(=O)NC3CCCCC3)O[C@@H]2CO)cc1 returned E-selectin induc 0.1, ERAP1 inh -0.6, DENV2 CPE -8.9 and F508del corr -1.3.
For COc1ccccc1C(=O)Nc1c2c(nn1-c1cccc(C)c1C)CS(=O)(=O)C2 the results were miR122 inh -1.8 and INS-1E GSIS act 58.5*.
CCCCCc1ccc(OCCCC[n+]2cccc(C)c2)c(CCCCC)c1 was read as miR122 inh -24.6, E-selectin induc -1.5, ERAP1 inh 12.8, INS-1E GSIS act 174.1* and F508del corr 7.7.
Screening COc1ccc(S(=O)(=O)Nc2ccc3c(c2)C(=O)N([C@H](C)CO)C[C@H](C)[C@@H](CN(C)C(=O)Nc2ccc(C(F)(F)F)cc2)OCCCC[C@H](C)O3)cc1 returned miR122 inh -4.8, E-selectin induc -0.1, ERAP1 inh 0.5, DENV2 CPE 6.1, INS-1E GSIS act -14.0 and F508del corr 5.8.
CC(=O)N(C)C[C@@H]1Oc2cc(C#Cc3ccccn3)ccc2S(=O)(=O)N([C@H](C)CO)C[C@@H]1C was read as miR122 inh -6.0[16.7 µM], E-selectin induc 70.4*, ERAP1 inh 5.5, DENV2 CPE -2.8, INS-1E GSIS act 20.7 and F508del corr -2.0.
COC(=O)C1=C(C)N(C)C(=NCc2cccc(C(F)(F)F)c2)NC1c1ccc(C(F)(F)F)cc1 (stereo unspecified) was read as E-selectin induc -0.3, ERAP1 inh 0.4, DENV2 CPE 2.5, INS-1E GSIS act 45.2* and F508del corr -0.4.
For CCCC(=O)Nc1nc(C)c(-c2csc(Nc3ccccc3OC)n2)s1 the results were miR122 inh -0.8, E-selectin induc 0.2, ERAP1 inh 0.4, DENV2 CPE 2.1, INS-1E GSIS act -14.0 and F508del corr 2.5.
Screening C[C@H]1CN([C@@H](C)CO)S(=O)(=O)c2ccc(C#CC3CC3)cc2O[C@@H]1CN(C)Cc1ccccc1 returned miR122 inh 81.1[16.7 µM], E-selectin induc -0.3, ERAP1 inh -1.8, DENV2 CPE 8.1, INS-1E GSIS act -14.1 and F508del corr -1.4.
Screening COc1cccc(S(=O)(=O)Nc2ccc3c(c2)C(=O)N(C)[C@H]2CC[C@H](CC(=O)Nc4ccc(C(C)C)cc4)O[C@@H]2CO3)c1 returned miR122 inh -8.3[16.7 µM], E-selectin induc 0.0, ERAP1 inh 1.8, DENV2 CPE -4.1, INS-1E GSIS act -18.8 and F508del corr 0.6.
For C[C@@H]1CN([C@@H](C)CO)C(=O)c2cccc(NC(=O)Nc3ccc(C(F)(F)F)cc3)c2O[C@H]1CN(C)C(=O)NC1CCCCC1 the results were miR122 inh -10.9[16.7 µM], E-selectin induc 1.6, ERAP1 inh -1.8, DENV2 CPE 0.9, INS-1E GSIS act -3.0 and F508del corr 6.5.
For CCOC(=O)Cn1cc(/C=C(/C#N)C(=O)NC(C)C)c2ccccc21 the results were miR122 inh 0.4, E-selectin induc 83.1*, ERAP1 inh 2.5, DENV2 CPE 4.9, INS-1E GSIS act -15.3 and F508del corr -0.8.
For O=C(Nc1ccccc1)N1C[C@@H]2[C@H](c3ccccc31)[C@@H](CO)N2Cc1ccccc1 the results were miR122 inh 8.3[16.7 µM], E-selectin induc -0.3, ERAP1 inh -1.5, DENV2 CPE 45.3*, INS-1E GSIS act 7.7 and F508del corr -0.2.
Screening CC=Cc1ccc2n(c1=O)C[C@@H]1[C@@H](CO)[C@H](C(=O)Nc3ccc(-c4ccccc4)cc3)N(C)[C@H]21 (mixture of isomers) returned E-selectin induc -0.1, ERAP1 inh 1.5, DENV2 CPE -9.8 and INS-1E GSIS act -2.3.
Screening Cn1c(=O)n(C)c2cc(NS(=O)(=O)c3ccc(C(C)(C)C)cc3)ccc21 returned miR122 inh 106.7*, ERAP1 inh 5.2, DENV2 CPE 5.3, INS-1E GSIS act -15.0 and F508del corr 1.8.
COc1ccccc1NC(=O)CN1CCOCC1 was read as miR122 inh -1.1, E-selectin induc -0.1, ERAP1 inh -1.2, DENV2 CPE 74.9*, INS-1E GSIS act 4.0 and F508del corr 5.2.
Screening O=C(Nc1ccc(-c2ccccc2)cc1)c1ccco1 returned miR122 inh -1.3, E-selectin induc 5.8, ERAP1 inh 40.8*, DENV2 CPE 0.3, INS-1E GSIS act 14.9 and F508del corr -2.5.
For Cc1ccc(O)c(CNCCNCc2cc(C)ccc2O)c1 the results were miR122 inh 4.8, E-selectin induc -0.1, ERAP1 inh -1.3, DENV2 CPE 1.4, INS-1E GSIS act 4.5 and F508del corr -0.3.
Screening COc1ccc(S(=O)(=O)N(C)C[C@H]2OCCCC[C@H](C)Oc3ccc(NC(=O)CCCN(C)C)cc3C(=O)N([C@H](C)CO)C[C@H]2C)cc1 returned miR122 inh 6.2[16.7 µM], E-selectin induc 0.1, ERAP1 inh -1.4, DENV2 CPE 38.2*, INS-1E GSIS act 13.2 and F508del corr -1.4.
Screening C[C@H]1CN([C@@H](C)CO)C(=O)c2cc(NC(=O)Cc3cn(C)c4ccccc34)ccc2O[C@@H]1CN(C)C(=O)Nc1ccccc1 returned miR122 inh 7.5[16.7 µM], E-selectin induc 0.0, ERAP1 inh -1.4, DENV2 CPE -10.4, INS-1E GSIS act -2.3 and F508del corr 0.3.
Screening COc1ccc(S(=O)(=O)Nc2ccc3c(c2)C(=O)N([C@H](C)CO)C[C@@H](C)[C@H](CN(C)C(=O)Nc2ccccc2)OCCCC[C@H](C)O3)cc1 returned E-selectin induc -0.3 and INS-1E GSIS act -18.2.
For C#CCOCCOCCOCCNc1nc(N2CCN(C(=O)[C@H](CC(N)=O)n3cc(C(N)[C@@H](C)CC)nn3)CC2)nc(N2CCN(C(=O)[C@H](CCCCN)n3cc([C@@H](N)CC(N)=O)nn3)CC2)n1 (stereo partly specified) the results were E-selectin induc 0.8, ERAP1 inh -5.7, DENV2 CPE -3.4, INS-1E GSIS act 9.1 and F508del corr 7.7.
CCn1c(CNc2ccc(F)cc2)nnc1SCC#N was read as ERAP1 inh -11.0, DENV2 CPE 0.5, INS-1E GSIS act -3.0 and F508del corr 1.2.
`CC1(C(=O)NS(=O)(=O)c2ccc(Cl)cc2)CCN1C(=O)C1(c2ccccc2)CCCC1` (stereo unspecified) gave E-selectin induc 0.0, ERAP1 inh 2.7, DENV2 CPE -7.8 and F508del corr -0.4.
`C[C@@H]1CN([C@@H](C)CO)C(=O)c2cccc(NC(=O)c3cnccn3)c2O[C@@H]1CN(C)Cc1ccc(C(=O)Nc2ccccc2N)cc1` gave miR122 inh 128.8*[16.7 µM], E-selectin induc 1.4, ERAP1 inh 0.9, DENV2 CPE -0.5, INS-1E GSIS act 17.2 and F508del corr 6.1.

Screens from PubChem BioAssay.
